Test results from ChEMBL document CHEMBL4765236, “Insights into the Antimicrobial Activity and Cytotoxicity of Engineered α-Helical Peptide Amphiphiles” (J Med Chem, 2016).
Activity calls are given as the source filed them. The rule behind the calls is not given here.

Experiments:
[1] = system: Escherichia coli; experiment: Antibacterial activity against Escherichia coli O157:H7 CICC 21530 assessed as bacterial growth inhibition incubated for 18 to 24 hrs in presence of 4.5 mM KCl by microtiter broth dilution method (reference value: 0.85 to > 71.5 uM); format: functional; conditions: time 18-24 hrs
[2] = system: Salmonella paratyphi; experiment: Antibacterial activity against Salmonella paratyphi C CICC 21512 assessed as bacterial growth inhibition incubated for 18 to 24 hrs by microtiter broth dilution method; format: functional; conditions: Salmonella enterica, time 18-24 hrs
How it was run: (§1)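 Log-phase bacteria grown at 37 °C in MHB, diluted to 10^5 CFU/mL, mixed 1:1 with serial peptide dilutions (peptide diluted in 0.01% acetic acid, 0.2% BSA); 37 °C for 18-24 h. MIC read by OD492 as lowest concentration giving no growth; mean of 3-5 independent experiments.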

[3] = system: RAW264.7; experiment: Antiinflammatory activity against mouse RAW264.7 cells assessed as inhibition of LPS-induced nitric oxide production measured after 24 hrs by Griess reagent based ELISA; format: functional, cell-based; conditions: dose 0.5-64 µM
How it was run: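 RAW264.7 cells plated at 1-2 × 10^5 cells/mL and stimulated with 500 ng/mL LPS with or without peptide (0.5-64 µM) for 24 h at 37 °C. Controls were untreated cells and LPS alone. TNF-α in the supernatant measured by ELISA. NO measured by Griess reagent (1% sulfanilamide, 0.1% naphthylethylenediamine, 5% phosphoric acid).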

[4] = system: Bacillus cereus; experiment: Antibacterial activity against Bacillus cereus CMCC 63301 assessed as bacterial growth inhibition incubated for 18 to 24 hrs by microtiter broth dilution method; format: functional; conditions: time 18-24 hrs
How it was run: (§2)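 Log-phase cells (grown overnight at 37 °C, subcultured in MHB) diluted to 10^5 CFU/mL in MHB and mixed 1:1 with serial peptide dilutions prepared in 0.01% acetic acid/0.2% BSA. Incubated 37 °C for 18-24 h. MIC is the lowest concentration giving no growth by OD492. Reported as the average of 3-5 independent experiments.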

[5] = system: Escherichia coli; experiment: Antibacterial activity against Escherichia coli O157:H7 CICC 21530 assessed as bacterial growth inhibition incubated for 18 to 24 hrs in presence of 2 mM CaCl2 by microtiter broth dilution method (reference value: 0.85 to > 71.5 uM); format: functional; conditions: time 18-24 hrs
[6] = system: Escherichia coli; experiment: Antibacterial activity against Escherichia coli ATCC 35150 assessed as bacterial growth inhibition incubated for 18 to 24 hrs by microtiter broth dilution method; format: functional; conditions: time 18-24 hrs; how it was run: as §2
[7] = system: Pseudomonas fluorescens; experiment: Antibacterial activity against Pseudomonas fluorescens CICC 21620 assessed as bacterial growth inhibition incubated for 18 to 24 hrs by microtiter broth dilution method; format: functional; conditions: time 18-24 hrs; how it was run: as §2
[8] = system: Staphylococcus aureus; experiment: Antibacterial activity against Staphylococcus aureus ATCC 29213 assessed as bacterial growth inhibition incubated for 18 to 24 hrs in presence of […] by microtiter broth dilution method (reference value: 0.43 to > 71.5 uM); format: functional; conditions: time 18-24 hrs
[9] = Therapeutic index, ratio of MHC10 for human RBC to geometric mean of peptide MIC for Escherichia coli O157:H7 CICC 21530; format: toxicity; conditions: human red blood cells (RBC), pooled result: one value given for 11 cell lines, strains, targets or settings, read-out: TI
How it was run: (§3)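 Therapeutic index = MHC (peptide concentration giving 10% hemolysis of human RBCs, 1 h, 37 °C, A540) divided by geometric mean of MICs from broth microdilution (10^5 CFU/mL in MHB, 37 °C, 18-24 h, OD492).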

[10] = system: Staphylococcus aureus; experiment: Antibacterial activity against methicillin resistant Staphylococcus aureus ATCC 43300 assessed as bacterial growth inhibition incubated for 18 to 24 hrs by microtiter broth dilution method; format: functional; conditions: time 18-24 hrs; how it was run: as §1
[11] = system: Staphylococcus aureus; experiment: Antibacterial activity against Staphylococcus aureus ATCC 29213 assessed as bacterial growth inhibition incubated for 18 to 24 hrs in presence of 2 mM CaCl2 by microtiter broth dilution method (reference value: 0.43 to > 71.5 uM); format: functional; conditions: time 18-24 hrs
[12] = system: Staphylococcus aureus; experiment: Antibacterial activity against Staphylococcus aureus ATCC 29213 assessed as bacterial growth inhibition incubated for 18 to 24 hrs in presence of 150 mM NaCl by microtiter broth dilution method (reference value: 0.43 to > 71.5 uM); format: functional; conditions: time 18-24 hrs
[13] = system: Cell membrane; experiment: Induction of cell membrane depolarization in Escherichia coli O157:H7 CICC 21530 assessed as increase in fluorescence intensity at 0.5 to 2 times MIC preincubated for 90 mins followed by KCl addition and measured after 15 to 30 mins by DiSC3-5 staining based fluorescence spectroscopic technique; format: subcellular; conditions: time 105-120 min
[14] = system: Cell membrane; experiment: Induction of inner membrane permeabilization in Escherichia coli O157:H7 CICC 21530 assessed as cytoplasmic beta-galactosidase release at 1 times MIC using ONPG as substrate by […]; format: subcellular
[15] = system: Staphylococcus aureus; experiment: Bactericidal activity against Staphylococcus aureus ATCC 29213 assessed as bacterial killing at 1 times MIC by time kill assay; format: functional, organism-based; conditions: time 1085.0 min, TDE = time-dependent effect
How it was run: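 Log-phase S. aureus 29213 exposed to peptide at 1 × MIC in 10 mM PBS pH 7.4 at 37 °C for 0-90 min. Aliquots taken at fixed intervals, diluted and plated on nutrient agar, and colonies counted after 18 h at 37 °C. Average of three independent assays.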

[16] = Therapeutic index, ratio of MHC10 for human RBC to geometric mean of peptide MIC for Staphylococcus aureus ATCC 29213; format: toxicity; conditions: human red blood cells (RBC), pooled result: one value given for 9 cell lines, strains, targets or settings, read-out: TI; how it was run: as §3
[17] = system: Escherichia coli; experiment: Antibacterial activity against Escherichia coli O157:H7 CICC 21530 assessed as bacterial growth inhibition incubated for 18 to 24 hrs in presence of 4 mM FeCl3 by microtiter broth dilution method (reference value: 0.85 to > 71.5 uM); format: functional; conditions: time 18-24 hrs
[18] = system: Salmonella enteritidis; experiment: Antibacterial activity against Salmonella enteritidis CICC 21527 assessed as bacterial growth inhibition incubated for 18 to 24 hrs by microtiter broth dilution method; format: functional, Salmonella enterica subsp. enterica serovar Enteritidis; conditions: Salmonella enterica, time 18-24 hrs; how it was run: as §2
[19] = system: Erythrocyte; experiment: Hemolytic activity against human red blood cells assessed as concentration required to cause 10% hemoglobin release measured after 1 hr by microplate reader analysis; format: ADME, cell-based
How it was run: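 Fresh heparinized human RBCs washed three times in 10 mM PBS pH 7.4 and resuspended to about 1% (v/v) (5.4 × 10^8 cells/mL). Mixed 1:1 with peptide in PBS for 1 h at 37 °C, then centrifuged. Supernatant hemoglobin read at A540. PBS set as 0% and 0.1% Triton X-100 as 100% hemolysis. MHC is the concentration causing 10% hemolysis.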

[20] = system: Candida albicans; experiment: Antifungal activity against Candida albicans ATCC 10231 assessed as fungal growth inhibition incubated for 18 to 24 hrs by microtiter broth dilution method; format: functional; conditions: time 18-24 hrs; how it was run: as §2
[21] = system: Listeria monocytogenes; experiment: Antibacterial activity against Listeria monocytogenes CICC 21662 assessed as bacterial growth inhibition incubated for 18 to 24 hrs by microtiter broth dilution method; format: functional; conditions: time 18-24 hrs; how it was run: as §2
[22] = system: Staphylococcus aureus; experiment: Antibacterial activity against Staphylococcus aureus ATCC 29213 assessed as bacterial growth inhibition incubated for 18 to 24 hrs in presence of 6 mM NH4Cl by microtiter broth dilution method (reference value: 0.43 to > 71.5 uM); format: functional; conditions: time 18-24 hrs
[23] = system: Salmonella enterica; experiment: Antibacterial activity against Salmonella choleraesuis ATCC 13312 assessed as bacterial growth inhibition incubated for 18 to 24 hrs by broth dilution method; format: functional; conditions: time 18-24 hrs; how it was run: as §1

Substance | MIC [1] | MIC [2] | Activity [3] | MIC [4] | MIC [5] | MIC [6] | MIC [7] | MIC [8] | selectivity ratio [9] | MIC [10] | MIC [11] | MIC [12] | Activity [13] | Activity [14] | Activity [15] | selectivity ratio [16] | MIC [17] | MIC [18] | MHC10 [19] | MIC [20] | other results
H-WGEAFSAGVHRLANGGNG-NH2 | > 71.2 µM | > 71.2 µM | Dose-dependent effect | > 71.2 µM | > 71.2 µM | > 71.2 µM | > 71.2 µM | > 71.2 µM | 1 | > 71.2 µM | > 71.2 µM | > 71.2 µM | Active | inactive | Tde | 1 | > 71.2 µM | > 71.2 µM | > 71.15 µM | > 71.2 µM | MIC [21]: > 71.2 µM; MIC [22]: > 71.2 µM; MIC [23]: > 71.2 µM
H-WGRAFRRGVRRLARGGRR-NH2 | 3.67 µM | 7.33 µM | Dose-dependent effect | 14.7 µM | 7.33 µM | 29.3 µM | 29.3 µM | > 58.6 µM | 7.51 | 14.7 µM | 7.33 µM | 14.7 µM | Active | inactive | Tde | 8 | > 58.6 µM | > 58.6 µM | > 58.64 µM | 29.3 µM | MIC [21]: 7.33 µM; MIC [22]: 7.33 µM; MIC [23]: 14.7 µM
H-WGRAFRRLVRRLARGLRR-NH2 | 3.49 µM | 3.49 µM | Dose-dependent effect | 55.8 µM | 13.9 µM | 13.9 µM | 55.8 µM | > 55.8 µM | 10.3 | 6.97 µM | 3.49 µM | 6.97 µM | Active | inactive | Tde | 11.8 | > 55.8 µM | > 55.8 µM | > 55.78 µM | 13.9 µM | MIC [21]: 1.74 µM; MIC [22]: 1.74 µM; MIC [23]: 13.9 µM
H-WGRAFSAGVHRLANGGNG-NH2 | > 70.1 µM | > 70.1 µM | Dose-dependent effect | > 70.1 µM | > 70.1 µM | > 70.1 µM | > 70.1 µM | > 70.1 µM | 1 | > 70.1 µM | > 70.1 µM | > 70.1 µM | Active | inactive | Tde | 1.08 | > 70.1 µM | > 70.1 µM | > 70.09 µM | > 70.1 µM | MIC [21]: > 70.1 µM; MIC [22]: > 70.1 µM; MIC [23]: > 70.1 µM
H-WGRAFSAGVHRLARGGRG-NH2 | 4.19 µM | > 67 µM | Dose-dependent effect | > 67 µM | > 67 µM | > 67 µM | > 67 µM | > 67 µM | 1.55 | > 67 µM | > 67 µM | > 67 µM | Active | inactive | Tde | 1.26 | > 67 µM | > 67 µM | > 67.01 µM | > 67 µM | MIC [21]: 33.5 µM; MIC [22]: > 67 µM; MIC [23]: 33.5 µM
H-WGRAFSRGVRRLARGGRG-NH2 | 3.97 µM | 15.9 µM | Dose-dependent effect | > 63.5 µM | 15.9 µM | 31.8 µM | > 63.5 µM | > 63.5 µM | 4.26 | > 63.5 µM | > 63.5 µM | > 63.5 µM | Active | inactive | Tde | 2.16 | > 63.5 µM | > 63.5 µM | > 63.54 µM | > 63.5 µM | MIC [21]: 15.9 µM; MIC [22]: > 63.5 µM; MIC [23]: 15.9 µM
